SENP8 block-1 – inhibitors of human SENP8 protease. Q96LD8. recombinant SENP8, Nedd8 substrate fluorescence. inhibition, % at 20 µM. 0.64% of 360,000 active. AID 602440; in the data active = inhibition mostly above about 40%, no sharp cut-off; inactive = mostly below about 27%
SENP1 FRET inh – blocks the human SENP1 SUMO protease catalytic domain; Q9P0U3; recombinant SENP1 catalytic domain, CyPet-SUMO1-YPet FRET cleavage; inhibition, % at 10 µM; 0.21% of 360,000 active; AID 624204;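 active = inhibition at least 30% at 10 µM, raw YFP signal under a set limit, fluorescence ratio 0.5 to 1.5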
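Test system: human SENP1 catalytic domain; medium: Tris pH 8 buffer plus EDTA, NaCl, BME, BSA, NP40, catalase; incubation: 50 min reaction at room temperature; technique: FRET, CFP and YFP emission; controls: no-enzyme low control and enzyme-plus-DMSO high control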
HSP90 inh – inhibitors of HSP90 luciferase refolding in rabbit reticulocyte lysate; luciferase refolding luminescence, 3 h; inhibition, % at 5.6 µM; 0.91% of 290,000 active; AID 1789;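 active = inhibition above the screen-wide mean plus 3 SD, computed separately per campaign, cut at about 16% in these data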;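 note: inhibitors lower the luminescence because luciferase stays unfolded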
SENP7 block – blocks the human protease SENP7; AID 434973; recombinant SENP7, Z-RLRGG-aminoluciferin luminescence, 40 min; 1.5% of 330,000 active; inhibition, % at 5 µM;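 active = inhibition above about 50% at the single test dose, limit read from the data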
SENP6 inh – SENP6 protease inhibition; Q9GZR1; Recombinant SENP6 catalytic domain, aminoluciferin luminescence; inhibition, % at 10 µM; 1.8% of 330,000 active; AID 2599;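 active = inhibition above about 50% at the single tested dose, limit read from the data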
Target sequence (Q9GZR1 628-1112 limits assumed): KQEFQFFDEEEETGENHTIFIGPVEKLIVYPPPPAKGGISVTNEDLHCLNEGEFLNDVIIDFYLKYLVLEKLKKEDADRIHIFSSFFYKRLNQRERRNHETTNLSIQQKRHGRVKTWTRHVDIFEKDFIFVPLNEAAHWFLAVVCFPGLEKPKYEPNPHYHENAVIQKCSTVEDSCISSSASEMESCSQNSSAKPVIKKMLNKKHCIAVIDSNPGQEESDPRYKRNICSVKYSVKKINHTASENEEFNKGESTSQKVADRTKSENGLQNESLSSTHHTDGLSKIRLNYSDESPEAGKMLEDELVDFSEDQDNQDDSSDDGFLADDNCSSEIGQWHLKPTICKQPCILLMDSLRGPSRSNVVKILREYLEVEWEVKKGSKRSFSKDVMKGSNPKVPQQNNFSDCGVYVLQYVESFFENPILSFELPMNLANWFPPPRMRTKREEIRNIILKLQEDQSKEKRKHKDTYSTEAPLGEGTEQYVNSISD
SENP8 block-2 – blocks the human protease SENP8; purified SENP8, Z-RLRGG-aminoluciferin cleavage, luminescence; inhibition, % at 10 µM; 1.2% of 330,000 active; in the data active = inhibition above about 50%
HSP90 inh confirm – HSP90 inhibition, confirmation assay. 64% of 2,300 active. shares compounds with HSP90 inh. rabbit reticulocyte lysate, luciferase refolding luminescence, 3 h. inhibition, % at 5.9 µM. AID 1846; in the data active = inhibition above about 18%
luciferase ctr – firefly luciferase inhibition, HSP90 counter-screen; shares compounds with HSP90 inh; purified native firefly luciferase, luminescence; inhibition, % at 5.9 µM; 48% of 2,300 active;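 active = inhibition above the mean inhibition of all tested sample wells plus 3 SD, cut at about 10% in these data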
Hits are given with their value; n = inactive; x = no result shown. Only some compounds are listed: those with a hit (about 2.9% of all), similar ones and a draw of the others.

SMILES	SENP8 block-1	SENP1 FRET inh	HSP90 inh	SENP7 block	SENP6 inh	SENP8 block-2	HSP90 inh confirm	luciferase ctr
COc1cc(/C=C2\SC(=O)N(c3cccc(Cl)c3)C2=O)cc([N+](=O)[O-])c1O	n	n	n	n	n	n	x	x
COc1ccc(C(C(=O)NC(C)(C)C)N(Cc2cccnc2)C(=O)CCC(=O)Nc2cc(C)on2)cc1 (centres undefined)	n	n	n	n	n	n	x	x
Nc1nc(-c2ccc(NC(=O)c3ccco3)cc2)cs1	n	n	28.4	n	n	n	50.6	46.0
O=S(=O)(Nc1ccc2c(c1)OCCO2)c1cccc2nsnc12	n	n	20	n	n	n	31	50
COc1ccccc1/C=C/c1nc(S(=O)(=O)c2ccccc2)c(N(C)C)o1	n	n	n	n	n	n	x	x
O=C(O)c1ccc(NNC(=S)Nc2cc(C(F)(F)F)ccc2Cl)cc1	n	n	60.7	n	n	n	53.5	53.5
Cc1ccc(-c2cn3cccc(C)c3n2)cc1	n	n	18	x	x	x	29	28
O=C1c2ccccc2C(=O)N1CCSc1nncs1	n	n	n	n	n	n	x	x
O=C1c2ccccc2C(=O)N1C1C(=O)N2CCSC12C(=O)OCc1ccccc1 (centres undefined)	n	n	x	x	x	x	x	x
COc1ccc(-c2onc3ccc(C(=O)/C=C/N(C)C)cc23)cc1	n	n	31	n	n	n	n	n
COc1cc(OC)cc(-c2c(Sc3ccccc3)c3cc(-c4ccc(OC)c(F)c4)ccc3n2C)c1	n	n	x	x	x	x	x	x
Cc1oc(C(C)(C)C)cc1C(=O)Nc1ccc(C(=O)O)cc1	n	n	n	n	n	n	x	x
CCCOc1ccc(/C=N/NC(=S)Nc2ccccc2[N+](=O)[O-])c(O)c1	x	x	75	x	x	x	75	21
COc1cc(C(O)c2nc(-c3ccccc3)cs2)ccc1F (centres undefined)	n	n	x	x	x	x	x	x
Cc1ccccc1-c1ccccc1CN1[C@@H](C(C)C)COCCS1(=O)=O	n	n	x	n	x	x	x	x
COC(=O)c1ccc(NC(=O)c2ccc3nsnc3c2)cc1	n	n	68	n	n	n	n	n
Cc1ccc(CCNC(=O)C2CCC(=O)N(Cc3ccccc3F)C2)o1 (centres undefined)	n	n	n	n	n	n	x	x
CCC(=O)N(C)/C=C1\Sc2ccccc2C1=O	n	n	26	n	n	n	n	n
Cc1onc(-c2ccccc2Cl)c1C(=O)NCc1nnnn1-c1ccc(F)cc1	n	n	x	n	n	n	x	x
NCc1csc(NC(=O)Nc2cccc(C(F)(F)F)c2)n1	n	n	x	x	x	x	x	x
Cc1ccc2nc(NC(=O)COC(=O)c3cccnc3)sc2c1	n	n	x	n	n	n	x	x
COC(=O)c1ccc(N/C=C\C(=O)c2ccc3c(c2)OCO3)cc1	n	n	n	n	n	n	x	x
Cc1ccccc1NC(=O)N1CCCC(c2nc(-c3ccc(C(C)C)cc3)no2)C1 (centres undefined)	n	n	69.9	n	n	n	n	n
CCc1nnc(N/N=C/c2ccccc2Cl)n1N	n	n	72	n	n	n	n	n
CCn1c(SCC(=O)NC2CCCCC2)nc2ccccc2c1=O	n	n	n	n	n	n	x	x
SMILES	SENP8 block-1	SENP1 FRET inh	HSP90 inh	SENP7 block	SENP6 inh	SENP8 block-2	HSP90 inh confirm	luciferase ctr
Cc1cc(C)n(CCCNC(=O)c2ccco2)n1	n	n	x	n	n	n	x	x
O=C(CSc1cn(CCNC(=O)c2ccccc2)c2ccccc12)NCc1ccco1	n	n	28	n	n	n	25	n
COc1ccc(C(=O)Oc2ccc(/C=N/Nc3ccc(Cl)c(C(=O)O)c3)cc2OC)cc1	n	n	46	n	n	n	66	n
O=C(/C=C/c1ccccc1)Nc1cc(NC(=O)/C=C/c2ccccc2)cc(C(=O)O)c1	n	n	32	n	n	n	41	9.6
O=C(O)c1cccc2c1C(=O)c1ccc(N3CCN(Cc4ccc5c(c4)OCO5)CC3)cc1S2(=O)=O	n	n	x	x	x	x	x	x
Cn1c(SCC(=O)OC2CCCCC2)nnc1-c1ccco1	n	n	22	n	n	n	n	n
COc1ccccc1C(NC(C)=O)c1cc(Cl)c2cccnc2c1O (centres undefined)	n	n	23.7	n	n	n	n	n
COc1cc(OC)cc(C(=O)NNC(=O)C2CCC2)c1	n	n	x	x	x	x	x	x
C=CC[C@]12CCc3sccc3C1N(c1ccc(C(=O)OCC)cc1)C2=O (some centres undefined)	n	n	x	n	n	n	x	x
Cn1ccc(C(=O)Nc2sc3c(c2C(N)=O)CCCCC3)n1	n	n	18.6	n	n	n	37.8	19.0
CCOc1ccc(-c2nc(CN(Cc3ccccc3)C[C@@H]3CCC(=O)N3)c(C)o2)cc1	n	n	23	n	n	n	41	n
O=[N+]([O-])c1ccc2c(c1)nnn2-c1ccccc1	n	n	n	n	n	n	x	x
CC(C)(C)C(=O)Nc1cc2nn(-c3ccccc3)nc2cc1Cl	n	n	80	x	x	x	85	85
COCCCN1C(=O)c2ccc(C(=O)NCCc3ccccc3)cc2C1=O	n	n	22.1	n	n	n	41.8	23.5
C/C(=N\NC(=O)c1ccccc1C)c1cccc([N+](=O)[O-])c1	n	n	n	n	n	n	x	x
Cc1cc(C(=O)CN2CCC(C)CC2)c(C)n1-c1ccccc1F	n	n	53	n	n	n	58	28
COc1ccc(OC)c(/C=C2/Sc3ccccc3C2=O)c1	n	n	n	n	n	n	x	x
COc1ccc(/C=N/NC(=S)Nc2ccccc2[N+](=O)[O-])cc1O	n	n	51	x	x	x	53	11
O=[N+]([O-])c1ccc(S(=O)(=O)Nc2ccc3c(c2)OCCO3)cc1	n	n	27	n	n	n	n	n
CCOC(=O)[C@]12CCCC=C1N(Cc1ccccc1)C(=O)[C@H](CC(=O)N1CCCCCC1)C2	n	n	x	x	x	x	x	x
COc1ccc(C(=O)c2coc3ccc(O)c(CN4CCCC4)c23)cc1	n	n	50	n	n	n	n	n
COc1cccc2sc3cc(C#CC4(O)CCCCC4)ccc3c(=O)c12	n	n	x	n	n	n	x	x
COc1ccc(NC(=O)c2cccnc2Nc2ccc(OC)cc2)cc1	n	n	n	n	n	n	x	x
Cc1nc(NC(=O)C2CC2)sc1C(=O)Nc1ccccc1	n	n	n	n	n	n	x	x
N#Cc1ccc(-c2nc3ccc(Br)cn3c2Cc2ccccc2)cc1	n	n	x	x	x	x	x	x
